pIC50, pKd: −log10 of the molar value. The source made the active and inactive calls. The calls are words filed in the database; no cut-off is given here.
Assays:
[1] = biological target: Protein VAC14 homolog (Mus musculus) (UniProt Q80WQ2); experiment: Binding affinity to VAC14 in mouse brain homogenate by Western blot analysis; assay type: tissue-based
Summary of the method: (§1)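 Bead pull-down from HT22 cell or mouse brain extracts, with ethanolamine beads lacking ligand as control. Specificity was tested by adding excess free inhibitor to the extracts before binding.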

[2] = biological target: Glycogen synthase kinase-3 alpha (Mus musculus) (UniProt Q2NL51); experiment: Binding affinity to GSK3alpha in mouse HT22 cell lysate by Western blot analysis; assay type: cell-free; conditions: HT-22; summary of the method: as §1
[3] = system: Brain; experiment: Toxicity against CD Sprague-Dawley rat brain expressing human APP at 0.03 to 3 uM after 3 hrs by fluorescence microscopic analysis; assay type: tissue-based; conditions: in vivo
[4] = biological target: Dual specificity protein kinase CLK1 (Mus musculus, UniProt P22518); experiment: Inhibition of mouse recombinant GST-tagged CLK1 expressed in Escherichia coli using GRSRSRSRSRSR as substrate and [gamma33P]ATP after 30 mins by scintillation counting
Summary of the method: (§2)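 Panel of purified kinases (recombinant from several species plus native enzymes), each assayed radiometrically over a range of inhibitor concentrations; IC50 in μM calculated from the dose-response curves.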

[5] = biological target: Casein kinase II subunit alpha' (Mus musculus) (UniProt O54833); experiment: Binding affinity to CK2 alpha' subunit in mouse HT22 cell lysate by Western blot analysis; assay type: cell-free; conditions: HT-22; summary of the method: as §1
Chain of Casein kinase II subunit alpha' (Mus musculus) (O54833 whole entry): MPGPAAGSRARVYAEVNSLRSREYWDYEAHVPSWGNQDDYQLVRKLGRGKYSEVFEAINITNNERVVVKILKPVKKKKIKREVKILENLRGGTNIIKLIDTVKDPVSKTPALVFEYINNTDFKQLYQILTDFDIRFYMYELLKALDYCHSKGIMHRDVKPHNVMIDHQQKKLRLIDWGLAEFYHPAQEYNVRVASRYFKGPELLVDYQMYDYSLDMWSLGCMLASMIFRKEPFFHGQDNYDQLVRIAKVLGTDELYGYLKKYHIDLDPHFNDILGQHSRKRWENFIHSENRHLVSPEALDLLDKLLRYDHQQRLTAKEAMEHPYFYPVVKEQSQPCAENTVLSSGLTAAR

[6] = biological target: STE20-like serine/threonine-protein kinase (Mus musculus, UniProt O54988); experiment: Binding affinity to SLK1 in mouse brain homogenate after 3 hrs by competition affinity chromatographic analysis; assay type: tissue-based
Summary of the method: (§3)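 Mouse brain lysate applied to a KinAffinity matrix of mixed immobilized broad-spectrum kinase inhibitors at highest loading density, with increasing concentrations of free inhibitor added. […] Separate titrations of the immobilized ligands gave BC50 values.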

[7] = biological target: Dual specificity tyrosine-phosphorylation-regulated kinase 1A (Mus musculus, UniProt Q61214); experiment: Binding affinity to DYRK1A in mouse brain homogenate after 3 hrs by competition affinity chromatographic analysis; assay type: tissue-based; summary of the method: as §3
[8] = biological target: Casein kinase II subunit alpha' (Mus musculus) (UniProt O54833); experiment: Binding affinity to CK2 alpha' subunit in mouse brain homogenate by Western blot analysis; assay type: tissue-based; summary of the method: as §1
[9] = biological target: Cyclin-dependent kinase 7/ cyclin H (Homo sapiens, UniProt P50613); experiment: Inhibition of human recombinant CDK7/cyclin H expressed in insect cell using YSPTSPSYSPTSPSYSPTSPSKKKK as substrate and [gamma33P]ATP after 30 mins by scintillation counting; summary of the method: as §2
Chain of Cyclin-dependent kinase 7/ cyclin H (P51946 whole entry): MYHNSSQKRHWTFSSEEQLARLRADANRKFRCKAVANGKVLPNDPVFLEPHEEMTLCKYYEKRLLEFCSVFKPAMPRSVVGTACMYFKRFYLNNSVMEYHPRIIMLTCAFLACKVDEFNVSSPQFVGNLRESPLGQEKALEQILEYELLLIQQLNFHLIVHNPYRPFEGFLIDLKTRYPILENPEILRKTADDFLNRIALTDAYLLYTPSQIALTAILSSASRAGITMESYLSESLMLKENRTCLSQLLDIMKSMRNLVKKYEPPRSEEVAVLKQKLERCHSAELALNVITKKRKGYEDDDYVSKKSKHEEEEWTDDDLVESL
Chain of Cyclin-dependent kinase 7/ cyclin H (P50613 whole entry): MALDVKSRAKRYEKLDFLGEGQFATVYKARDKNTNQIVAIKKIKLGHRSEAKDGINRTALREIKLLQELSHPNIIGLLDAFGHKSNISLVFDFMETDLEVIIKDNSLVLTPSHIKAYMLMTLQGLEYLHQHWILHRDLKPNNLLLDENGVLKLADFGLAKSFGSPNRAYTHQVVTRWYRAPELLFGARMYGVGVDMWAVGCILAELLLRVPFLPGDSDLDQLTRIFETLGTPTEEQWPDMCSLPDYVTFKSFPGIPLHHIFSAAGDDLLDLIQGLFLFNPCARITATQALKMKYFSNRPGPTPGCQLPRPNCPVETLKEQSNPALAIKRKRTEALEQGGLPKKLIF

[10] = biological target: T1, Dual specificity tyrosine-phosphorylation-regulated kinase 4 (Homo sapiens, UniProt Q9NR20); experiment: Inhibition of human recombinant GST-tagged DYRK4 expressed in Escherichia coli using GRSRSRSRSRSR as substrate and [gamma33P]ATP after 30 mins by scintillation counting
T1 sequence (Q9NR20 whole entry): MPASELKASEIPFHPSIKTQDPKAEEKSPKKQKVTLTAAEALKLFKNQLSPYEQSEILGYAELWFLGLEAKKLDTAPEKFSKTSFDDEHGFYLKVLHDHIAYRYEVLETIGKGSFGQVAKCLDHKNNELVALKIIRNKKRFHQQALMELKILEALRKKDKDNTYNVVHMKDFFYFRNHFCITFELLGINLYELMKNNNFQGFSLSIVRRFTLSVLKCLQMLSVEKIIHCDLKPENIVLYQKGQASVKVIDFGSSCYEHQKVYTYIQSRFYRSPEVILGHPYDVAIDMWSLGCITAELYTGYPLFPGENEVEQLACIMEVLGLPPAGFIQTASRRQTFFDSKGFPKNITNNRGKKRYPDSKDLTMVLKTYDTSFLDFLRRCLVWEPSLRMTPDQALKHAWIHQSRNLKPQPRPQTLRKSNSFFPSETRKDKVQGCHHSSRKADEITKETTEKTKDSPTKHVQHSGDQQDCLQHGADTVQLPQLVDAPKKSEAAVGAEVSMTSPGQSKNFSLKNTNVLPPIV

[11] = biological target: Casein kinase II subunit alpha (Mus musculus, UniProt Q60737); experiment: Binding affinity to CSNK2A1 in mouse brain homogenate after 3 hrs by competition affinity chromatographic analysis; assay type: tissue-based; summary of the method: as §3
[12] = biological target: 1-phosphatidylinositol 3-phosphate 5-kinase (Mus musculus) (UniProt Q9Z1T6); experiment: Binding affinity to phosphatidylinositol-3-phosphate 5-kinase type 3 in mouse brain homogenate by Western blot analysis; assay type: tissue-based; summary of the method: as §1
Chain of 1-phosphatidylinositol 3-phosphate 5-kinase (Mus musculus) (Q9Z1T6 whole entry): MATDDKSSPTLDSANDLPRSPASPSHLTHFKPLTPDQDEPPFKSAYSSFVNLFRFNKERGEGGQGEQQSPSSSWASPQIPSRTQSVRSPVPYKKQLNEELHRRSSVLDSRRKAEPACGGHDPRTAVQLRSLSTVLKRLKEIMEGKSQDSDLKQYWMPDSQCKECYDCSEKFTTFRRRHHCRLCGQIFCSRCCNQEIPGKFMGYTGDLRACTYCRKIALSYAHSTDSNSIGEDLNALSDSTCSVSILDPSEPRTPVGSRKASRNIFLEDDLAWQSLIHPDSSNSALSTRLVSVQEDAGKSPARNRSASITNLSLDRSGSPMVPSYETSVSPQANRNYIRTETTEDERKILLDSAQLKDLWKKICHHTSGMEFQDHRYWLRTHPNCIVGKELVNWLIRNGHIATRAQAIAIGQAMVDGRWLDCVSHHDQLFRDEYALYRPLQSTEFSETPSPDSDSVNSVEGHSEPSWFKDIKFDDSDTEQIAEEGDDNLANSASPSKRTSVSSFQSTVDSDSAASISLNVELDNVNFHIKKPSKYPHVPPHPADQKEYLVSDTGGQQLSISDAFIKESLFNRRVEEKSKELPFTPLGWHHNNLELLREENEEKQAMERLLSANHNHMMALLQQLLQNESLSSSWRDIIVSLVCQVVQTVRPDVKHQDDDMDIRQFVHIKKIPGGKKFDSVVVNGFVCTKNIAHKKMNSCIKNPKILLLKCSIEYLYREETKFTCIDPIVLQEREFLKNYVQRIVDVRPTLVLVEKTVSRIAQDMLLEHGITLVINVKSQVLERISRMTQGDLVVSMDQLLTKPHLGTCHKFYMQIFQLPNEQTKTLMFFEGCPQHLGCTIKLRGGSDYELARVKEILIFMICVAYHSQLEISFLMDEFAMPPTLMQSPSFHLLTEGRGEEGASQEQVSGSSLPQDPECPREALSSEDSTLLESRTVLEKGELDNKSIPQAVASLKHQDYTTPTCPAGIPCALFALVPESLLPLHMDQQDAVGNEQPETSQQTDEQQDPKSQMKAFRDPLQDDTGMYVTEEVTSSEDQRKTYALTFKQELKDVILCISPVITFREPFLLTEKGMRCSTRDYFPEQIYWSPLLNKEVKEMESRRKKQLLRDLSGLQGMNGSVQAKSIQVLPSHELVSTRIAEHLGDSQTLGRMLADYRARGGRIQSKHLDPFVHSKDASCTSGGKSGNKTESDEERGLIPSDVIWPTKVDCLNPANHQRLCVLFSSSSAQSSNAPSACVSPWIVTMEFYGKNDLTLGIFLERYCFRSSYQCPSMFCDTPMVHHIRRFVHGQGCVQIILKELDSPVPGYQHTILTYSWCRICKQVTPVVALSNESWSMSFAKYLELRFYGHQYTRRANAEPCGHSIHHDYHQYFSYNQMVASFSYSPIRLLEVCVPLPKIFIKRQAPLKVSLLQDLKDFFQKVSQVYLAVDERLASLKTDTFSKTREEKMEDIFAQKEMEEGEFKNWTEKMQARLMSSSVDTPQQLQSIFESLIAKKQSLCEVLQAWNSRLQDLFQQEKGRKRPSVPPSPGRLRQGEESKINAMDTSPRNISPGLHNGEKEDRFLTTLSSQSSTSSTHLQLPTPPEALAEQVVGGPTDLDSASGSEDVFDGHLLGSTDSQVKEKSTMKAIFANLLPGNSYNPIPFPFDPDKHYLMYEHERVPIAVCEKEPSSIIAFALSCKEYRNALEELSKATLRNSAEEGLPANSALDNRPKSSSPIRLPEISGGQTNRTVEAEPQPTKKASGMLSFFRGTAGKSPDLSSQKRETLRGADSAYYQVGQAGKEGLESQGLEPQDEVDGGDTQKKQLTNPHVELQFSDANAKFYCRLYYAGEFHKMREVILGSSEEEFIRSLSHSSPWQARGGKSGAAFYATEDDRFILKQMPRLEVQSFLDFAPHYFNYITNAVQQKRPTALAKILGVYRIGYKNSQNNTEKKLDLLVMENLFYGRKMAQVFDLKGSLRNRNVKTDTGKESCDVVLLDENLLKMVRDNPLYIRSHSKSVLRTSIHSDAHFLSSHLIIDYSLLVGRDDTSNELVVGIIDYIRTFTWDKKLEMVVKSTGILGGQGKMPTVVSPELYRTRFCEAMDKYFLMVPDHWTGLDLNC

[13] = biological target: Dual specificity tyrosine-phosphorylation-regulated kinase 1A (Homo sapiens) (UniProt Q13627); experiment: Inhibition of human recombinant GST-tagged DYRK1A expressed in Escherichia coli using KKISGRLSPIMTEQ as substrate at 1 uM after 30 mins
[14] = organism: Mus musculus; experiment: Binding affinity to GSK3beta2 in mouse brain homogenate by Western blot analysis; assay type: tissue-based; summary of the method: as §1
[15] = system: HT-22; experiment: Neuroprotective activity against glutamate-induced toxicity in mouse HT22 cells after 24 hrs by MTS assay; assay type: functional, cell-based
[16] = biological target: Homeodomain-interacting protein kinase 3 (Homo sapiens, UniProt Q9H422); experiment: Binding affinity to HIPK3
Chain of Homeodomain-interacting protein kinase 3 (Q9H422 whole entry): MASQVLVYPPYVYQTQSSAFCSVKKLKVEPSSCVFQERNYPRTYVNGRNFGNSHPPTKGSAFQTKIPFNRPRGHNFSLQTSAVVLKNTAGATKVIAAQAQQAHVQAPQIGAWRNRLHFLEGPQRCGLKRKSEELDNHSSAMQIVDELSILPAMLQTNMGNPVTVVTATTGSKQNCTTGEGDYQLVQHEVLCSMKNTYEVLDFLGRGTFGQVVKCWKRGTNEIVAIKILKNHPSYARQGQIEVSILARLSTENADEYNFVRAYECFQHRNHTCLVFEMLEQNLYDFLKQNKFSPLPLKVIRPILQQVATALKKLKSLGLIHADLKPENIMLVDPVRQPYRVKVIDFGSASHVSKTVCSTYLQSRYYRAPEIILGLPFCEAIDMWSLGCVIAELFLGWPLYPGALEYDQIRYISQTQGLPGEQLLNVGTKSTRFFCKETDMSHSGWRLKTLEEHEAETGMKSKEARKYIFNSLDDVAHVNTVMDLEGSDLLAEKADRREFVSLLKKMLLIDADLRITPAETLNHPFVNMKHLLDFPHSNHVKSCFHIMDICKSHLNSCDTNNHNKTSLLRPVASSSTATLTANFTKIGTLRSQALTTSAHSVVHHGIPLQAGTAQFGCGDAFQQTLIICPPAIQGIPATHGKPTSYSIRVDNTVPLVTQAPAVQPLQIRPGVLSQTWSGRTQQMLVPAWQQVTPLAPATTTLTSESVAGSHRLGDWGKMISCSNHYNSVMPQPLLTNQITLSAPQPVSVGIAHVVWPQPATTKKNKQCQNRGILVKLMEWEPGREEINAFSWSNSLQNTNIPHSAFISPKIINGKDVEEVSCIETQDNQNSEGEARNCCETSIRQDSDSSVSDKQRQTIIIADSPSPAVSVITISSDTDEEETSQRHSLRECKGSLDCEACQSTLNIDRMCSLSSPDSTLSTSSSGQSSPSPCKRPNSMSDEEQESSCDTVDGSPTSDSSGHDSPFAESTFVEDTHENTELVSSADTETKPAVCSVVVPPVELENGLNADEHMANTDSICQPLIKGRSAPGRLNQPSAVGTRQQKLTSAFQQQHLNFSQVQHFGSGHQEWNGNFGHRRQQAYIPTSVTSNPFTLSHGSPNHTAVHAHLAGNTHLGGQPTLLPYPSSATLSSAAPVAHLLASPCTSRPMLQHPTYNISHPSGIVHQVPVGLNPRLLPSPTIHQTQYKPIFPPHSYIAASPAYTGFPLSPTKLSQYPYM

[17] = biological target: Cyclin-dependent kinase 2/cyclin A (Homo sapiens, UniProt P24941); experiment: Inhibition of CDK2/cyclin A using [gamma33P]ATP after 30 mins by scintillation counting; assay type: protein-complex assay; summary of the method: as §2
[18] = biological target: Mitogen-activated protein kinase 1 (Rattus norvegicus, UniProt P63086); experiment: Inhibition of rat recombinant ERK2 using Ets1 as substrate and [gamma33P]ATP as substrate after 30 mins by scintillation counting; summary of the method: as §2
Chain of Mitogen-activated protein kinase 1 (P63086 whole entry): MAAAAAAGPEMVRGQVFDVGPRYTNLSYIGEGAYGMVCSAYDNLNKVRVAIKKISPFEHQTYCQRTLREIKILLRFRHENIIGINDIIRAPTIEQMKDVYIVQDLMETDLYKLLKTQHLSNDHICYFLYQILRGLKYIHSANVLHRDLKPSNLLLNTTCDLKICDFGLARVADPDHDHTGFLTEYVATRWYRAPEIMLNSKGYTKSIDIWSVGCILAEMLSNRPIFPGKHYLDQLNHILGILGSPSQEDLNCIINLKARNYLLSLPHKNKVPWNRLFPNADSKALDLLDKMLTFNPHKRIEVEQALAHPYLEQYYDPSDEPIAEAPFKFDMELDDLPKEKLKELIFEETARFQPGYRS

[19] = system: HT-22; experiment: Inhibition of GSK3 isolated from mouse HT22 cells; assay type: cell-free
[20] = biological target: Homeodomain-interacting protein kinase 2 (Homo sapiens) (UniProt Q9H2X6); experiment: Inhibition of human recombinant GST-tagged HIPK2 expressed in Escherichia coli at 10 uM after 30 mins
[21] = Binding affinity to casein kinase 2

SMILES: O=C1NC(Nc2ccccc2)=N/C1=C\c1ccc2c(c1)OCO2
- Activity [1]: Active
- Activity [2]: Active
- Activity [3]: Non-toxic
- pIC50 [4]: 7.15
- Activity [5]: Active
- Kd(free) [6]: 21 nM
- Kd(free) [7]: 65 nM
- Activity [8]: Active
- pIC50 [9]: < 5.00
- pIC50 [10]: 6.28
- Kd(free) [11]: 326 nM
- Activity [12]: Active
- inhibition [13]: Active
- Activity [14]: Active
- Activity [15]: Dose-dependent effect
- pKd [16]: 6.64
- pIC50 [17]: < 4.52
- pIC50 [18]: < 4.52
- inhibition [19]: inactive
- inhibition [20]: Active
- Activity [21]: Active
